Compound activity (PubChem)
Compounds with a hit are over-represented: about 2.4% of the library has one in this group of screens.
TDP2 inh = TDP2 (human) inhibition, absorbance primary screen | AID 720702 | inhibition, % at 12.8 µM | 0.34% of 370,000 active | recombinant TDP2, T5PNP hydrolysis, p-nitrophenol absorbance 415 nm;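 active = inhibition above the mean of all tested compounds plus 3 SD, set per campaign, cut at about 25% in these data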;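 also: 0% = DMSO with enzyme and 100% = buffer with substrate but no TDP2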
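Material: recombinant human TDP2; quantity: TDP2 enzyme at 120 nM final; medium: Tris-HCl pH 7.5 with MgCl2; compound: single concentration, 12.8 µM nominal, with 1% DMSO; incubation: 2 h enzyme incubation at 37 °C; signal: epi absorbance; measure: percent inhibition; benchmarks: high control without enzyme, low control DMSO plus TDP2; repeats: singlicate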
GSTO1 counter = GSTO1 inhibition, counter-screen for RBBP9 inhibitors; P78417; recombinant GSTO1, activity-based probe fluorescence polarization; inhibition, % at 5.96 µM; 1.1% of 300,000 active; AID 1974;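 active = inhibition above the campaign mean inhibition plus 3 SD, cut at about 35% in these data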;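 also: 0% = GSTO1-1 with DMSO and 100% = wells lacking GSTO1-1 enzyme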
Apaf1 inhib = human Apaf-1 inhibition. inhibition, % at 20 µM. reconstituted apoptosome caspase-3 activity, DEVD-Rh110 fluorescence. 0.71% of 330,000 active. O14727; active = inhibition of at least 40% at 20 µM;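 also: plate controls were DMSO wells for no effect and DEVD-CHO caspase inhibitor wells for full effect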
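System: reconstituted apoptosome with Apaf-1, cytochrome c, caspase-9, procaspase-3, dATP; Signal: Rh110 fluorescence intensity; Schedule: 30 min compound preincubation, 50 min activation, room temperature; Reagent: cytochrome c trigger plus (Z-DEVD)2-Rh110 caspase-3 substrate.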
TCR CD3 inh = blocks the human TCR-CD3 interaction; AID 651800; inhibition, % at 9.4 µM; TAMRA-labeled TCR probe fluorescence, biochemical; 0.37% of 360,000 active; in the data active = inhibition above about 19%;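 also: recombinant mutant TCR 2C K166C tagged with TAMRA read by polarization; 0% = receptor in buffer alone and 100% = receptor with positive control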
PAD4 FP inh = inhibitors of human PAD4 | 0.41% of 330,000 active | AID 485272 | inhibition, % at 6.36 µM | recombinant PAD4, RCA probe fluorescence polarization | Q9UM07;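 active = percent inhibition above a cutoff equal to the mean of all tested compounds plus 3 SD, cut at about 15% in these data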;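 also: 0% = PAD4 with RCA probe and DMSO and 100% = probe without PAD4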
Target sequence (Q9UM07 whole entry, looked up): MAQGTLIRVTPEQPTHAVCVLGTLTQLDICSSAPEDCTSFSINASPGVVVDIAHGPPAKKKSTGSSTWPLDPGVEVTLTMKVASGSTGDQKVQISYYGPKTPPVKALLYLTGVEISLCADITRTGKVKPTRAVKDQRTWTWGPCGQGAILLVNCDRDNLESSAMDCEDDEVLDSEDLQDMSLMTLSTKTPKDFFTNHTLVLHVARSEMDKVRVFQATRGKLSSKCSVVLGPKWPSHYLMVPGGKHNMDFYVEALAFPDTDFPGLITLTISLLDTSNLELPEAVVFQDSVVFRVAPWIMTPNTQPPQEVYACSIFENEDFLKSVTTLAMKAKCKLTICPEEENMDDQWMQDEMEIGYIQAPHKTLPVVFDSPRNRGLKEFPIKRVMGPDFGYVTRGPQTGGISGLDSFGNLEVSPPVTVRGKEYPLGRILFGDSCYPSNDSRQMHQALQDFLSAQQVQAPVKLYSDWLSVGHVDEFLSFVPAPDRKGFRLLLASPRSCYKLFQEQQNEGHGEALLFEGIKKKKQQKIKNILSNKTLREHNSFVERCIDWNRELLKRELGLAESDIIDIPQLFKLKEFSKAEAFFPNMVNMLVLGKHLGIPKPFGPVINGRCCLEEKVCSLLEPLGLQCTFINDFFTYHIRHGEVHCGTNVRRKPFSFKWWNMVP
SIAE inh = inhibitors of human sialic acid acetylesterase SIAE | Q9HAT2 | 0.69% of 370,000 active | inhibition, % at 9.66 µM | SIAE FP-Rh probe binding, fluorescence polarization;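 active = inhibition above a cutoff: mean of compounds within the control limits plus 3 SD of those, cut at about 17% in these data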;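 also: 0% = plate median of compound wells and 100% = probe without SIAE protein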
GSTO1 confirm = GSTO1 (human) inhibition, confirmation; shares compounds with GSTO1 counter; 54% of 2,400 active; AID 2176; inhibition, % at 5.96 µM; recombinant GSTO1, probe fluorescence polarization;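 active = inhibition above the primary screen's cutoff, its mean inhibition plus 3 SD, cut at about 35% in these data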;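 also: loss of polarization as inhibitors block binding of rhodamine sulfonate ester activity probe; 0% = GSTO1 with DMSO and 100% = wells lacking GSTO1 enzyme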
PAD4 confirm = PAD4 (human) inhibition, confirmed; shares compounds with PAD4 FP inh; recombinant PAD4, RCA probe fluorescence polarization; inhibition, % at 6.36 µM; 28% of 1,200 active;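 active = mean inhibition across replicates above the hit cutoff set by the earlier primary screen, cut at about 15% in these data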;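 also: inhibitors block active-site labeling by the probe so polarization falls; 0% = PAD4 with probe and DMSO and 100% = probe without PAD4 enzyme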
Apaf-1 inh conf = confirmation of Apaf-1 inhibitors; shares compounds with Apaf1 inhib; 25% of 1,800 active; AID 504614; inhibition, % at 20 µM; reconstituted apoptosome, caspase-3 DEVD-Rh110 fluorescence;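 active = mean inhibition of at least 40% at 20 µM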;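 also: plate controls were DMSO wells for no effect and DEVD-CHO caspase inhibitor control wells for full effect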
Rh110 quench = Rh110 signal interference in Apaf-1 inhibitor counter-screen; shares compounds with Apaf1 inhib; Rh110 fluorescence interference, quenched caspase reaction; activation (fluorescence interference), % at 20 µM; 1,800 tested, under 10 active;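 active = signal rise of 40% or more at 20 µM, treated as a fluorescence artifact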
Apaf1 inh interf = shows fluorescence interference in the Apaf-1 inhibitor assay format. shares compounds with Apaf1 inhib. fluorescence interference counterscreen, Apaf-1 assay format. IC50, µM. 460 tested, under 10 active; call rule not given here
TDP2 inh conf = human TDP2 inhibition, confirmation. shares compounds with TDP2 inh. recombinant human TDP2, absorbance read-out. inhibition, % at 12.8 µM. 22% of 1,100 active. AID 743263; in the data active = inhibition above about 25%;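 also: 0% = vehicle with enzyme and 100% = no enzyme buffer only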
* = called active by the depositor.

Screening Cc1ccc(N=Cc2ccc(N(C)C)cc2)cc1 returned TDP2 inh 7.8, GSTO1 counter 5.7, Apaf1 inhib -5.6, TCR CD3 inh -6.9, PAD4 FP inh -0.8 and SIAE inh 3.9.
O=C1C(O)=C(O)C(=O)c2ccccc21 was read as TDP2 inh 57.5*, GSTO1 counter 81.0*, Apaf1 inhib 92.1*, TCR CD3 inh -4.5, PAD4 FP inh 2.3, SIAE inh 2.3, GSTO1 confirm 68.0*, Apaf-1 inh conf 66.8*, Rh110 quench 7.2, Apaf1 inh interf >100 and TDP2 inh conf 72.2*.
CCCCCN1N=C(C)CC1=O was read as TDP2 inh 24.3, GSTO1 counter 29.7, Apaf1 inhib 6.7, TCR CD3 inh -3.3, PAD4 FP inh 22.4*, SIAE inh 5.4 and PAD4 confirm -1.1.
O=C(O)CC/C(=N\NC(=O)CNC(=O)c1ccc(F)cc1)c1ccccc1 was read as TDP2 inh -4.3, GSTO1 counter -1.7, Apaf1 inhib -6.6, TCR CD3 inh 0.8, PAD4 FP inh 17.7*, SIAE inh -0.6 and PAD4 confirm -5.5.
For CCc1ccc(S(=O)(=O)/N=C2\C=C(Nc3cccc(C(=O)O)c3)C(=O)c3ccccc32)cc1 the results were TDP2 inh 69.2*, GSTO1 counter 98.2*, Apaf1 inhib 90.7*, TCR CD3 inh 1.0, PAD4 FP inh 71.1*, SIAE inh 10.6, GSTO1 confirm 91.6*, PAD4 confirm 65.8*, Apaf-1 inh conf 89.6*, Rh110 quench 9.7, Apaf1 inh interf >100 and TDP2 inh conf 73.8*.
CC(=O)c1cccc(Nc2nc(-c3ccccc3)nc3ccccc23)c1 was read as TDP2 inh 13.2, GSTO1 counter -0.3, Apaf1 inhib -3.1, TCR CD3 inh -0.9, PAD4 FP inh -4.1 and SIAE inh -7.3.
Screening Cc1ccc(-c2c(C(=O)N/N=C/c3ccc4c(c3)OCO4)nnn2-c2nonc2N)cc1 returned TDP2 inh 10.2, GSTO1 counter -1.7, Apaf1 inhib 9.6, TCR CD3 inh 1.8, PAD4 FP inh 2.8 and SIAE inh -0.1.
O=C(COC(=O)c1ccc([N+](=O)[O-])s1)NCc1ccc(F)cc1 was read as TDP2 inh 59.4*, GSTO1 counter 42.8*, Apaf1 inhib 34.1, TCR CD3 inh 8.9, PAD4 FP inh 3.7, SIAE inh 0.8, GSTO1 confirm 16.3 and TDP2 inh conf 23.2.
`NS(=O)(=O)c1ccc(NC2=CC(=O)C(=O)c3ccccc32)cc1` gave TDP2 inh 60.9*, GSTO1 counter 84.4*, Apaf1 inhib 95.0*, TCR CD3 inh -5.3, PAD4 FP inh 28.3*, SIAE inh 5.1, GSTO1 confirm 87.6*, PAD4 confirm 61.5*, Apaf-1 inh conf 97.6*, Rh110 quench -2.2, Apaf1 inh interf >100 and TDP2 inh conf 63.1*.
O=C(NC1(O)C(=O)c2ccccc2C1=O)c1ccccc1 was read as TDP2 inh 53.9*, GSTO1 counter 76.6*, Apaf1 inhib 93.5*, TCR CD3 inh 4.3, PAD4 FP inh 6.7, SIAE inh 3.0, GSTO1 confirm 81.8*, Apaf-1 inh conf 96.5*, Rh110 quench 1.9, Apaf1 inh interf >100 and TDP2 inh conf 83.9*.
C#CCOc1ccc(/C=C2/C(=O)N(c3cccc(C(=O)O)c3)N=C2C)cc1OC was read as TDP2 inh 71.4*, GSTO1 counter 70.5*, Apaf1 inhib 42.6*, TCR CD3 inh 0.1, PAD4 FP inh 39.3*, SIAE inh 1.4, GSTO1 confirm 8.5, PAD4 confirm 2.6, Apaf-1 inh conf 27.6, Rh110 quench 19.0 and TDP2 inh conf 18.1.
Cc1ccc(S(=O)(=O)N2CCCCC2)cc1NC(=O)c1c(-c2ccccc2)noc1C was read as TDP2 inh -10.1, Apaf1 inhib -6.7, TCR CD3 inh -8.6, PAD4 FP inh 6.2 and SIAE inh -3.7.
Screening O=C1C(=Cc2ccco2)C(=O)c2ccccc21 returned TDP2 inh -1.5, GSTO1 counter 37.9*, Apaf1 inhib 44.4*, TCR CD3 inh 2.7, PAD4 FP inh -2.1, SIAE inh 2.6, GSTO1 confirm 26.6, Apaf-1 inh conf 10.4 and Rh110 quench 2.1.
For CC12CCC(C(=O)N(CCCCN3CCN(Cc4ccccc4)CC3)C1=O)C2(C)C (stereo not drawn) the results were TDP2 inh 15.0, GSTO1 counter 4.9, Apaf1 inhib -12.4, TCR CD3 inh -0.6, PAD4 FP inh 2.6 and SIAE inh 2.2.
Screening O=C(Cc1cccc(NC(=O)C2CCN(C(=O)CCc3ccccc3)CC2)c1)Nc1cccc(C(=O)N2CCCC2)c1 returned TDP2 inh 6.6, Apaf1 inhib 7.2, TCR CD3 inh -4.0, PAD4 FP inh -1.9 and SIAE inh -1.3.
Screening CC1(C)CC(=O)C(C=Nc2ccc(O)c(N=CC3=C(O)CC(C)(C)CC3=O)c2)=C(O)C1 returned TDP2 inh -10.9, GSTO1 counter 85.0*, Apaf1 inhib 46.8*, TCR CD3 inh -4.8, PAD4 FP inh -12.9, SIAE inh -0.9, GSTO1 confirm 67.0*, Apaf-1 inh conf 17.5 and Rh110 quench 0.9.
CC1(C)CNc2cc(N)ccc2S1 was read as TDP2 inh 38.1*, GSTO1 counter 38.6*, Apaf1 inhib 50.0*, TCR CD3 inh 0.3, PAD4 FP inh 3.3, SIAE inh 5.9, GSTO1 confirm 28.4, Apaf-1 inh conf 69.5*, Rh110 quench 7.6, Apaf1 inh interf >100 and TDP2 inh conf -0.3.
Cc1ccc(N(CCC#N)C(=O)CSc2ccc3c(c2)OCCO3)cc1 was read as TDP2 inh 3.0, GSTO1 counter 2.6, Apaf1 inhib 18.2, TCR CD3 inh 6.9, PAD4 FP inh 3.0 and SIAE inh 5.7.
Cc1c(NC(=S)N/N=C/c2ccc(O)cc2)c(=O)n(-c2ccccc2)n1C was read as TDP2 inh 6.5, GSTO1 counter 1.8, Apaf1 inhib 4.5, TCR CD3 inh -8.7, PAD4 FP inh 3.6 and SIAE inh 0.6.
